From PubChem
CCR6 antagonist = CCR6 (human) receptor antagonism; P51684; CHO-K1 CCR6 PathHunter beta-arrestin, luminescence, CCL20-stimulated; inhibition, % at 20 µM; 0.49% of 340,000 active; AID 493098;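 active means compounds whose inhibition of the agonist-driven luminescence signal at 20 µM reaches about 50%, limit read from the data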;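 further: cells stimulated with CCL20 at 14 nM final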
Target sequence (P51684 whole entry, looked up): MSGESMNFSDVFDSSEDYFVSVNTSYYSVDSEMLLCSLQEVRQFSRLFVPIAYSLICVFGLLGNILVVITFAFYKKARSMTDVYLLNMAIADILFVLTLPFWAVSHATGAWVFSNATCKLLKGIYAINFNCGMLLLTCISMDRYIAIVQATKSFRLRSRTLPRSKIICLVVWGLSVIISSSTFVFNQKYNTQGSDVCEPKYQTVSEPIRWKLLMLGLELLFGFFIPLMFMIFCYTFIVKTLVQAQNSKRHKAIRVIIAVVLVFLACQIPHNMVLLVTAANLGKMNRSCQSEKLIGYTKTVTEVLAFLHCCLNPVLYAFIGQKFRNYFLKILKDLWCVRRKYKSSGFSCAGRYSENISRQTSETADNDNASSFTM
APJ antag = antagonists of human APJ apelin receptor; AID 2521; CHO-K1 APJ beta-arrestin complementation, luminescence; P35414; 0.32% of 330,000 active; inhibition, % at 20 µM;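 active means inhibition above about 40% at 20 µM, limit read from the data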;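 further: cells challenged with 10 nM apelin-13 agonist together with compound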
EBI2 block = blocks human EBI2 receptor beta-arrestin signaling. P32249. EBI2 beta-arrestin recruitment, luminescence, 7a,25-OHC stimulated. inhibition, % at 5 µM. 0.81% of 360,000 active. AID 651636; in the data active means inhibition above about 38%;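 further: enzyme fragment complementation signal reports receptor beta-arrestin coupling in cells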
APJ agonist = activates the human apelin receptor APJ | P35414 | CHO-K1 APJ PathHunter beta-arrestin, luminescence; 0% DMSO wells, 100% apelin | activation, % at 20 µM | 0.11% of 330,000 active | AID 2520;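 active means activation more than six SD over the plate average, tested at 20 µM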
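Assay system: CHO-K1 APJ beta-arrestin complementation cell line / Compound: single test compound dose, 20 µM final, 1% DMSO / Times: overnight seeding, 90 min compound at 25 °C, 1 h detection / Technique: beta-gal luminescence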
CXCR6 block = inhibitors of human CXCR6 receptor; O00574; 0.36% of 360,000 active; inhibition, % at 20 µM; AID 602244; CHO-K1 PathHunter CXCR6 beta-arrestin, luminescence; in the data active means inhibition above about 34%, passing the limit was not always enough;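 further: antagonist mode with CXCL16 agonist at 10 nM final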
A number is an active result; - = inactive; . = not tested or not shown. Shown are actives, neighbours in structure and some others; about 1.5% of the full set was active somewhere.

SMILES	CCR6 antagonist	APJ antag	EBI2 block	APJ agonist	CXCR6 block
COc1ccc(S(=O)(=O)N2CCNC(=O)CC2)cc1	-	-	-	-	-
CCCN(C)C1CN(Cc2cn(Cc3ccc(OC)cc3)nn2)S(=O)(=O)C1 (stereo unspecified)	.	.	-	.	-
NS(=O)(=O)c1ccc(NC(=O)c2ccc(F)cc2F)c(NC(=O)c2ccc(F)cc2F)c1	51	-	-	-	-
COc1ccc(N=C2S/C(=C\c3ccc(N4CCOCC4)o3)C(=O)N2CCc2c[nH]c3ccccc23)cc1	.	-	81	-	-
Cc1ccccc1-c1ccc(Nc2ccc(N3CCOCC3)cc2)nn1	-	-	71	-	-
O=C(Nc1nnc(-c2ccco2)o1)c1ccc(Cl)s1	-	-	-	-	-
CC1=C(C(=O)N(C(C)C)C(C)C)CC(CC(=O)NCCCCc2ccccc2)C(=O)N1Cc1ccc(F)cc1 (stereo unspecified)	.	.	-	.	-
Cc1cc(C)c2c(=O)n(CC(=O)NCCCN3CCN(c4ccccc4F)CC3)sc2n1	100	-	.	-	.
COc1ccccc1S(=O)(=O)N(C)C[C@H]1OCc2cn(nn2)CCCC(=O)N([C@@H](C)CO)C[C@@H]1C	.	.	-	.	-
Cc1cc(C(=O)N/N=C/c2cc(Cl)cc([N+](=O)[O-])c2O)c2ccccc2n1	-	-	54	-	-
CCN(C(=O)COC(=O)/C=C/c1c(C)nn(-c2ccccc2)c1C)c1c(N)n(Cc2ccccc2)c(=O)[nH]c1=O	-	.	-	.	-
Cc1[nH]c2ccccc2c1/C=N/Nc1ccc([N+](=O)[O-])cc1S(=O)(=O)Nc1ccc(Cl)cc1	57	-	-	-	42
CCc1nnc(NS(=O)(=O)c2ccc(NS(=O)(=O)c3ccccc3[N+](=O)[O-])cc2)s1	-	-	-	-	-
NC(N)=N/N=C(\N=Nc1ccccc1)c1ccc(Cl)cc1	63	.	-	.	-
COc1ccc(/C=C2\C(=O)ON=C2c2ccccc2)cc1	-	-	-	-	-
COc1cc(/C=C2/C(=O)NN(c3cccc(F)c3)C2=O)ccc1OC(=O)c1ccco1	-	-	-	-	40
COc1ccccc1NC(=O)CSc1nnc(C)s1	-	-	-	-	-
Clc1ccc(-c2nnnn2-c2ccc(Cl)cc2)cc1	-	-	-	-	-
O=[N+]([O-])c1ccc(O)c(/C=N\N=C2c3ccccc3-c3ccccc32)c1	56	-	-	-	-
Cn1c(-c2ccccc2)c(Sc2ccccc2)c2cc(-c3ccc4cc[nH]c4c3)ccc21	.	.	-	.	-
CCOC(=O)c1nnn(-c2nonc2N)c1CN1CCCCCC1	104	-	-	-	-
O=[N+]([O-])c1cccc(C=NNc2ccc3ccccc3n2)c1O	60	.	-	.	37
CC1=NNC(=O)/C1=C\c1cn(-c2ccccc2)nc1-c1ccc(F)cc1	-	.	86	.	-
CNc1cncc(-c2cccc(OC)c2F)n1	.	.	-	.	-
N#Cc1ncc(Cc2ccccc2)nc1C#N	-	-	-	-	-
SMILES	CCR6 antagonist	APJ antag	EBI2 block	APJ agonist	CXCR6 block
CC(=O)N(C1CC(C)C(C#N)(C#N)C1(C#N)C#N)N(C)C (stereo unspecified)	78	-	-	-	-
C/C(=N\NC(=S)NCc1ccccc1)c1ccc(C(C)(C)C)cc1	62	-	-	-	-
O=C(Cn1nnc2ccccc21)OCC(=O)c1ccccc1	-	-	-	-	-
CN1C(=CC=C2C=C(I)C(=O)C(I)=C2)C(C)(C)c2ccccc21	73	.	-	.	45
COc1ccc(-c2nc(-c3ccc4c(c3)OCO4)[nH]c2-c2ccc(OC)cc2)cc1	-	-	48	-	-
COc1ccc(N/N=C(/N=Nc2nc(C)cc(=O)[nH]2)c2ccccc2)cc1	-	-	-	-	33
O=C1NC[C@H](c2ccccc2)OC(=O)[C@H](Cc2ccc(F)cc2)CC/C=C/C[C@H]1CC(=O)N(CCO)Cc1ccccc1	-	.	-	.	48
CCn1c(=O)c2[nH]c(Cl)nc2n(CC)c1=O	.	.	-	.	-
Cc1cc(C)c(C)c(S(=O)(=O)ON2C(=O)c3ccccc3C2=O)c1C	76	-	-	-	-
COc1ccc([N+](=O)[O-])c(O)c1C(C)=O	-	.	-	.	-
CN(C)c1ccc(/C=C2\SC(=S)N(Nc3ncc(C(F)(F)F)cc3Cl)C2=O)cc1	-	-	-	-	-
Cc1csc(N=Nc2ccc(N(C)C)cc2)[n+]1[O-]	.	.	-	.	47
FC(F)(F)c1cc(C(F)(F)F)c2ccc(N3CCN(c4ccc(Cl)cc4)CC3)nc2n1	-	-	-	-	-
C=CCN(CC=C)C(=S)NC(=O)c1ccc(OC)cc1	-	-	-	-	-
Cc1ccc(OCCN2CCC2(C)C(=O)NCc2ccc(C(F)(F)F)cc2)cc1 (stereo unspecified)	.	.	-	.	-
COc1ccc(C(=O)/C=C/C(=O)N(CC(=O)NC2CCCCC2)Cc2ccccc2OC)c(O)c1	84	.	-	.	64
Cc1ccc(NC(=O)c2cc(C(C)(C)C)nn2Cc2ccccc2)cc1	-	-	-	-	-
CC(C)n1c(=O)c2ccccc2n1C(=O)c1ccccc1	.	.	-	.	-
O=C1CSC(=S)N1/N=C/C=C/c1ccccc1	-	-	-	-	46
CC(=O)NC(c1ccccc1)c1nc(-c2cncnc2)cs1 (stereo unspecified)	.	.	-	.	-
COc1c(O)c(O)c2oc(-c3ccccc3)cc(=O)c2c1OC	-	-	-	-	-
C[C@@H]1CNC(=O)c2c(C(=O)N[C@@H](Cc3c[nH]c4ccccc34)C(=O)OC(C)(C)C)ncn21	.	.	-	.	-
CCOc1ccc(N=C2C(=O)N(CN3CCOCC3)c3ccccc32)cc1	59	-	-	-	-
CCOC(=O)c1c(SCCN2CCCC2)n(-c2ccccc2)c(=S)n(-c2ccccc2)c1=O	105	.	-	.	88
Cc1ccc(Cl)cc1N1CCN(C(=O)C(C)n2ncn3cccc3c2=O)CC1 (stereo unspecified)	-	-	-	-	-
SMILES	CCR6 antagonist	APJ antag	EBI2 block	APJ agonist	CXCR6 block
S=C(NCc1ccco1)N1CCN(c2nc(-c3ccccc3)cs2)CC1	-	-	-	-	-
COc1cc(/C=C2/C(=O)NN(c3ccc(Cl)cc3)C2=O)ccc1OC(=O)c1ccco1	72	-	-	-	50
CN(Cc1ccccc1)C(=S)NC(=O)c1ccc(-c2ccccc2)cc1	57	-	-	-	-
CS(=O)(=O)c1ccc2nc(NC(=O)CN3CCC(Cc4ccccc4)CC3)sc2c1	-	-	-	-	-
Cc1ccccc1Oc1ccc2c(c1)[C@@H]1C[C@H](N(C)C(=O)c3cccnc3)[C@H]([C@H](C)O)C(=O)N1CC2	.	.	-	.	-
Cc1cccc(N2CCN(C(=O)c3cc4c(=O)n(C)c5ccccc5c4n3C)CC2)c1C	-	-	-	-	-
O=[N+]([O-])c1cccc(/C=N/n2c(COc3ccccc3)n[nH]c2=S)c1	-	-	-	-	-
CSc1ccc(C(=O)C2CCCN(C(=O)c3ccsc3)C2)cc1 (stereo unspecified)	-	-	-	-	-
CC(=O)Nc1ccc2nc(NC(=O)CN3CCOCC3)sc2c1	-	-	-	-	-
